From paper PMC7078523 (Saudi Pharmaceutical Journal : SPJ, 2020)
Values after ≈ are worked out from the molar mass of the structure shown.

Key:
[1] = cited from earlier work
In-vivo bioavailability = test: In-vivo bioavailability; set-up: species or system rats; settings: male, albino, rat, plasma, po, 15 mg/kg
Summary of the method: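 Fasted male albino rats (300±25 g), 7 per group, single oral 15 mg/kg as 1 ml aqueous suspension by feeding tube with 10 ml water. Orbital sinus blood into heparin at 0–48 h; plasma stored at -80 °C. Acetonitrile protein precipitation, propranolol internal standard, LC-MS/MS over 10–6000 ng/mL. Non-compartmental parameters per rat; AUC0-48 by log-linear trapezoidal rule, kel from terminal slope, t1/2 = 0.693/kel.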

In-vitro release study = assay type: physicochemical
[2] = Phase solubility study of GRI with β-CD, NS2 and NS3; assay type: physicochemical; settings: distilled water

Row | SMILES | Aqueous solubility ([1]; physiological pH, ref Swaminathan et al., 2007) | Biopharmaceutics Classification System (BCS) class ([1]; ref Amidon et al., 1995) | log P (octanol/water) ([1]; ref Arida et al., 2007) | AUC(0-t) (In-vivo bioavailability) [ng·h/mL] | Cmax (In-vivo bioavailability) [ng/mL] | Tmax (In-vivo bioavailability) [h] | half-life (In-vivo bioavailability) [h] | k el (In-vivo bioavailability) [s⁻¹] | GRI cumulative percent released/dissolved after 2 hrs (In-vitro release study; 0.1 N HCl (pH 1.2), 37 °C, 50 rpm) [%] | GRI cumulative percent released/dissolved after 7 h (In-vitro release study; 2 h 0.1 N HCl then 5 hrs phosphate buffer pH 7.4) [%] | Dissolution efficiency (%D.E.) (In-vitro release study; after 7 hrs) [%] | Best fitted release kinetics model (In-vitro release study; highest correlation coefficient (R^2)) | solubility [2] [µM]
1 | CCC(C)n1ncn(-c2ccc(N3CCN(c4ccc(OCC5COC(Cn6cncn6)(c6ccc(Cl)cc6Cl)O5)cc4)CC3)cc2)c1=O (stereo not shown) [itraconazole] | about 1 ng mL^−1 | – | – | – | – | – | – | – | – | – | – | – | –
2 | COC1=CC(=O)C[C@@H](C)[C@]12Oc1c(Cl)c(OC)cc(OC)c1C2=O [GRI, Griseofulvin] | – | class II | 2.15 | 22500 | 1810 | 2 | 20 | 1.03e-05 | 21.81 ± 0.07 | 27.43 ± 0.32 | 23.87 | Higuchi release kinetics model | ~35 (≈ 12.3 µg/mL)
